{"source": "paper PMC2597579", "about": "(Neuroscience letters, 2008)", "key": {"GABAA receptor": {"test_system": "GABAA receptor", "details": "cited from earlier work"}, "[1]": {"molecular_target": "T1, α1β2γ2s GABAA receptor (rat subunits expressed in Xenopus laevis oocytes) (Rattus norvegicus, UniProt P18508+P62813+P63138)", "T1 sequence (P62813 28-455)": "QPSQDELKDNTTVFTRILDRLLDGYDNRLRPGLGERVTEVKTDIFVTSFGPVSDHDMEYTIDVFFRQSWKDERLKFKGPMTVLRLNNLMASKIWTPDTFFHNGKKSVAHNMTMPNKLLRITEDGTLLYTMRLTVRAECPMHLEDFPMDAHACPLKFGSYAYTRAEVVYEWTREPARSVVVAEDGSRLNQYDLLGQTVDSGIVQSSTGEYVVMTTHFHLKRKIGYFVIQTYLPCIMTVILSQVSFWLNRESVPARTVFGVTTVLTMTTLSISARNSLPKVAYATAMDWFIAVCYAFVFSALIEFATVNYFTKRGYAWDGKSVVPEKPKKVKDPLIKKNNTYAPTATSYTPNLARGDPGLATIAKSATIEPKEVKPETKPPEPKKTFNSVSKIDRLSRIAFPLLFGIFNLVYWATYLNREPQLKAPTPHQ", "T1 sequence (P63138 26-474)": "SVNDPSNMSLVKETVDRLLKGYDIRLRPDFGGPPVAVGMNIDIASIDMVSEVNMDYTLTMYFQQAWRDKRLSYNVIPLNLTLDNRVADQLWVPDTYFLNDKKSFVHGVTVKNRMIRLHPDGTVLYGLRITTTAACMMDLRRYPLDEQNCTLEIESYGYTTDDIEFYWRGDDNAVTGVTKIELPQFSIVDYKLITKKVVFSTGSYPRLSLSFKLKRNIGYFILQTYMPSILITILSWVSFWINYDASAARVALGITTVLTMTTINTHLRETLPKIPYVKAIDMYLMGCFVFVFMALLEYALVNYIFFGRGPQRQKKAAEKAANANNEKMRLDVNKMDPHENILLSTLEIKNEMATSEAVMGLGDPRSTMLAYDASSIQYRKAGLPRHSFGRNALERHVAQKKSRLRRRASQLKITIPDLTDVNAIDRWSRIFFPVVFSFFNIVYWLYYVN", "T1 sequence (P18508 39-466)": "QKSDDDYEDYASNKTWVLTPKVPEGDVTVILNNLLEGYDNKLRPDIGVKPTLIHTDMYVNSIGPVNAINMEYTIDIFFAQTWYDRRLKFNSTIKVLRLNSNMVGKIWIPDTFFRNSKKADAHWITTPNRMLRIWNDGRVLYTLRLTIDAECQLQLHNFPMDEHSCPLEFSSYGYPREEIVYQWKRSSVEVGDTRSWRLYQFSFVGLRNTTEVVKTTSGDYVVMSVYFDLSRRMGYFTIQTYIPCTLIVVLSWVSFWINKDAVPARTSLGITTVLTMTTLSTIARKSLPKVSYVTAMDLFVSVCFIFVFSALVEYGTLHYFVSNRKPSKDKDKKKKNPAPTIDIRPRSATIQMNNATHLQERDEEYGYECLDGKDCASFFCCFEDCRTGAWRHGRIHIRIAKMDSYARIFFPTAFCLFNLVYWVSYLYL", "format": "cell-based", "method_in_brief": "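Rat α1, β2, γ2S cRNAs injected 1:1:1 into defolliculated stage IV–V Xenopus laevis oocytes, kept 2–3 days at 18°C. Two-electrode voltage clamp at −60 mV, room temperature, Ca-free frog Ringer's pH 7.5. […] Percent change from control peak; t-test.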"}, "GABAA receptors": {"test_system": "GABAA receptors", "details": "ref Wan et al. [39], cited from earlier work"}, "α4β3γ1 GABAA receptor": {"test_system": "α4β3γ1 GABAA receptor", "details": "insulin, α4β3γ1 isoform; ref [40]; cited from earlier work"}, "[2]": {"molecular_target": "T1, α1β2γ2s GABAA receptor (rat subunits expressed in Xenopus laevis oocytes)", "format": "cell-based", "remark": "listed apart in the source"}}, "note": "Where two headings read alike, the source gives them in different places.", "data": [{"compound": "c1ccc2c(c1)Cc1ccccc1-n1c-2nnc1N1CCNCC1", "note": "[pitrazepin]", "values": [{"measurement": "type of GABAA antagonism", "setting": "GABAA receptor; similar effects and shifts in GABA dose response curves, ref [14]", "result": "competitive inhibitors of the GABAA receptor"}]}, {"compound": "insulin: pancreatic peptide hormone; bovine form (cat I-5500) from Sigma, dissolved in 0.1% acetic acid", "values": [{"measurement": "effect of insulin on GABA induced current", "setting": "[1]; 1 nM insulin + 1 µM GABA", "result": "inhibits currents elicited by 1 µM GABA"}, {"measurement": "reversibility of the inhibitory effect of insulin", "setting": "[1]; 1 nM insulin, then 1 µM GABA only", "result": "reversible"}, {"measurement": "saturating insulin concentration", "setting": "[1]; 100 nM insulin", "result": "at or near saturating"}, {"measurement": "effect of insulin on GABA induced current", "setting": "[1]; 100 nM insulin + 1 µM GABA", "result": "inhibits currents elicited by 1 µM GABA"}, {"measurement": "effect of insulin on GABA induced current", "setting": "[1]; 100 nM insulin + 100 µM GABA", "result": "no significant effect"}, {"measurement": "percent change in GABA induced current", "setting": "[1]; 100 nM insulin co-applied with 100 µM GABA (near saturating), not significant", "result": "−0.33 ± 2.0", "unit": "%"}, {"measurement": "inhibition of GABA induced current", "setting": "[1]; insulin co-applied with low (EC30–50) concentrations of GABA", "result": "about 38%"}, {"measurement": "affinity of insulin for the GABA receptor", "setting": "[1]; stated in discussion, from insulin dose response", "result": "nanomolar affinity for the GABA receptor"}, {"measurement": "incubation time required for potentiating effect", "setting": "GABAA receptors; 500 nM insulin", "result": "at least 10 minutes"}, {"measurement": "insulin concentration required for potentiating effect", "setting": "GABAA receptors; incubation at least 10 minutes", "result": 500, "unit": "nM"}, {"measurement": "type of inhibition", "setting": "α4β3γ1 GABAA receptor", "result": "mixed type inhibition"}, {"measurement": "maximal current with insulin, % of maximal", "setting": "[2]; 100 nM insulin, GABA dose response 0.1 µM to 1 mM", "result": "99 ± 13", "unit": "%"}]}, {"compound": "NCCCC(=O)O", "note": "[GABA, γ-aminobutyric acid, reference compound]", "values": [{"measurement": "approximate EC30 of GABA", "setting": "[2]; concentration used for insulin dose response", "result": "~1000", "unit": "nM"}]}, {"compound": "CN1CCc2cc3c(cc2[C@H]1[C@@H]1OC(=O)c2c1ccc1c2OCO1)OCO3", "note": "[bicuculline]", "values": [{"measurement": "type of GABAA antagonism", "setting": "GABAA receptor; rightward shift in GABA EC50, no significant effect on maximal current, ref [2]", "result": "typical competitive inhibitor"}]}, {"compound": "COc1c(O[C@@H]2O[C@H](CO)[C@@H](O)[C@H](O)[C@H]2O)cc2c(c1OC)-c1ccc(SC)c(=O)cc1[C@@H](NC(C)=O)CC2", "note": "[thiocolchicoside]", "values": [{"measurement": "type of GABAA antagonism", "setting": "GABAA receptor; similar effects and shifts in GABA dose response curves, ref [11]", "result": "competitive inhibitors of the GABAA receptor"}]}]}
